# According to ChEMBL document CHEMBL1671835, “Discovery of a Potent, S1P3-Sparing Benzothiazole Agonist of Sphingosine-1-Phosphate Receptor 1 (S1P1)” (ACS Med Chem Lett, 2011):
# pEC50: −log10 of the molar value. Activity calls are given as the source filed them. No cut-off for these calls is given here.
# Columns and labels:
# [1] = target: T1, Sphingosine 1-phosphate receptor 3 (Homo sapiens, UniProt Q99500); experiment: Agonist activity at human S1P3 receptor expressed in CHO-K1 cells co-expressing Gq/i5 G-protein assessed as calcium mobilization by FLIPR assay; format: functional, cell-based
# How it was run: (§1)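 hS1P3 and Gq/i5 co-transfected into CHO-K1 cells; agonism read as Ca2+ mobilization. Percent efficacy is relative to 0.200 μM S1P, and >top concentration is reported when activity stays under 10% of control. Each value is the mean of at least two determinations.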
# [2] = target: T2, Sphingosine 1-phosphate receptor 1 (Homo sapiens, UniProt P21453); experiment: Agonist activity at human S1P1 receptor expressed in human U2OS cells co-expressing eGFP assessed as receptor internalization after 1 hr; format: functional, cell-based
# How it was run: (§2)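 hS1P1-GFP fusion expressed in U2OS cells; agonism read as receptor internalization. Percent efficacy is relative to 1.00 μM reference agonist, and >top concentration is reported when activity stays under 10% of control. Each value is the mean of at least two determinations.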
# [3] = target: T2, Sphingosine 1-phosphate receptor 1; experiment: Agonist activity at human S1P1 receptor expressed in human U2OS cells co-expressing eGFP assessed as receptor internalization after 1 hr relative to 1-(4-(6-benzylbenzofuran-2-yl)-3-fluorobenzyl)azetidine-3-carboxylic acid; format: functional, cell-based; how it was run: as §2
# [4] = target: T1, Sphingosine 1-phosphate receptor 3; experiment: Agonist activity at human S1P3 receptor expressed in CHO-K1 cells co-expressing Gq/i5 G-protein assessed as calcium mobilization by FLIPR assay relative to S1P; format: functional, cell-based; how it was run: as §1
# Rattus norvegicus [5] = experiment: Immunomodulatory activity in Lewis rat assessed as reduction of circulating lymphocytes count at 1 mg/kg, po after 24 hrs relative to control; format: functional; design: scale not given: the % may be the effect or the level left
# How it was run: (§3)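 Female Lewis rats dosed orally at 0.3, 1.0 or 3.0 mg/kg in 20% captisol, pH 2, N = 5/group. Blood lymphocyte counts and plasma concentration taken 24 h postdose. Compared with vehicle by ANOVA/Dunnett's test, P < 0.05.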
# [6] = Fraction unbound in rat plasma at 5 ug/ml by ultracentrifugation analysis; format: ADME, cell-free
# How it was run: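 Plasma protein binding determined by ultracentrifugation at 5.0 μg/mL test compound.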
# Rattus norvegicus [7] = experiment: Immunosuppressive activity in delayed-type hypersensitivity Lewis rat model assessed as reduction of ovalbumin/complete Freund's adjuvant-induced ear swelling at 1 to 3 mg/kg, po qd for 10 days; format: functional, organism-based
# How it was run: (§4)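 Female Lewis rats dosed orally once daily for 10 days at 0.1–3.0 mg/kg in 20% captisol, pH 2 (N = 8/group; N = 4 at 3.0 mg/kg). On day 1 rats were immunized with ovalbumin plus complete Freund's adjuvant. One week later ovalbumin was injected intracutaneously into one ear. Ear-thickness change and blood lymphocytes measured 48 h after challenge; compared with vehicle by ANOVA/Dunnett's test.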
# Cynomolgus monkey = experiment: Liver blood flow in cynomolgus monkey at 4 mg/kg, iv and 10 mg/kg, po; format: ADME, organism-based, Macaca fascicularis; details: in vivo
# How it was run: (§5)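 Male cynomolgus monkeys, N = 3 per route: iv 4 mg/kg in 20% captisol, pH 4; po 10 mg/kg in 20% captisol with 1% pluronic F68 and 1% HPMC, pH 2. Clearance expressed also as percent of liver blood flow.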
# [8] = Volume of distribution at steady state in Sprague-Dawley rat at 2 mg/kg, iv and 15 mg/kg, po; format: ADME, organism-based; details: in vivo, read-out: Vdss
# How it was run: (§6)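 Female Sprague-Dawley rats, N = 3 per route: iv 2 mg/kg in DMSO; po 15 mg/kg in 20% captisol, pH 2. Clearance expressed also as percent of liver blood flow.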
# Rattus norvegicus [9] = experiment: Immunomodulatory activity in Lewis rat assessed as reduction of circulating lymphocytes count at 3 mg/kg, po after 24 hrs relative to control; format: functional; how it was run: as §3
# [10] = Oral bioavailability in Sprague-Dawley rat at 15 mg/kg; format: ADME, organism-based; details: in vivo; how it was run: as §6
# Rattus norvegicus [11] = experiment: Immunosuppressive activity in delayed-type hypersensitivity Lewis rat model assessed as reduction of ovalbumin/complete Freund's adjuvant-induced ear swelling at 0.3 mg/kg, po qd for 10 days; format: functional, organism-based; design: dose 0.3 mg/kg; how it was run: as §4
# [12] = Inhibition of human cytochrome P450; format: ADME
# [13] = Mutagenic activity in Salmonella Typhimurium by Ames test; format: toxicity; details: salmonella enterica subsp. enterica serovar typhimurium
# [14] = Clearance in cynomolgus monkey at 4 mg/kg, iv and 10 mg/kg, po; format: ADME, organism-based, Macaca fascicularis; details: in vivo; how it was run: as §5
# Rattus norvegicus [15] = experiment: Immunomodulatory activity in Lewis rat assessed as reduction of circulating lymphocytes count at 0.3 mg/kg, po after 24 hrs relative to control; format: functional; how it was run: as §3
# [16] = Half life in cynomolgus monkey at 4 mg/kg, iv and 10 mg/kg, po; format: ADME, organism-based, Macaca fascicularis; details: in vivo; how it was run: as §5
# [17] = Clearance in Sprague-Dawley rat at 2 mg/kg, iv and 15 mg/kg, po; format: ADME, organism-based; details: in vivo; how it was run: as §6
# [18] = Volume of distribution at steady state in cynomolgus monkey at 4 mg/kg, iv and 10 mg/kg, po; format: ADME, organism-based, Macaca fascicularis; details: in vivo, read-out: Vdss; how it was run: as §5
# Rattus norvegicus [19] = experiment: Liver blood flow in Sprague-Dawley rat at 2 mg/kg, iv and 15 mg/kg, po; format: ADME, organism-based; details: in vivo; how it was run: as §6
# Rattus norvegicus [20] = experiment: Cardiotoxicity in rat assessed as effect on heart rate at 30 mg/kg, po; format: toxicity, organism-based; design: dose 30 mg/kg, route oral; details: in vivo
# How it was run: (§7)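 Telemetered rats given oral doses; heart rate and mean arterial pressure monitored to set a no-effect level.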
# [21] = AUC (0 to 24 hrs) in Sprague-Dawley rat at 100 mg/kg, po qd for 4 days; format: ADME, organism-based; design: time < 24 hr, dose 100 mg/kg, route oral; details: plasma
# [22] = Mean residence time in cynomolgus monkey at 4 mg/kg, iv and 10 mg/kg, po; format: ADME, organism-based, Macaca fascicularis; details: in vivo; how it was run: as §5
# Rattus norvegicus [23] = experiment: Immunomodulatory activity in po dosed Lewis rat assessed as reduction of circulating lymphocytes count after 24 hrs; format: functional, organism-based; how it was run: as §3
# [24] = Mean residence time in Sprague-Dawley rat at 2 mg/kg, iv and 15 mg/kg, po; format: ADME, organism-based; details: in vivo; how it was run: as §6
# [25] = Half life in Sprague-Dawley rat at 2 mg/kg, iv and 15 mg/kg, po; format: ADME, organism-based; details: in vivo; how it was run: as §6
# [26] = Cmax in Sprague-Dawley rat at 100 mg/kg, po qd for 4 days; format: ADME, organism-based; design: dose 100 mg/kg, route oral; details: in vivo
# Rattus norvegicus [27] = experiment: Cardiotoxicity in rat assessed as effect on mean arterial pressure at 30 mg/kg, po; format: toxicity, organism-based, Artery; design: dose 30 mg/kg, route oral; details: in vivo; how it was run: as §7
# [28] = Oral bioavailability in cynomolgus monkey at 10 mg/kg; format: ADME, organism-based, Macaca fascicularis; details: in vivo; how it was run: as §5
# Rattus norvegicus [29] = experiment: Toxicity in Sprague-Dawley rat assessed as proconvulsive activity at 100 mg/kg, po qd for 4 days; format: organism-based; design: dose 100 mg/kg, route oral; details: in vivo, 96 h
# How it was run: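 Sprague-Dawley rats (N = 3) dosed orally at 100 mg/kg once daily for 4 days and observed for proconvulsive activity.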
# T1 sequence (Q99500 whole entry): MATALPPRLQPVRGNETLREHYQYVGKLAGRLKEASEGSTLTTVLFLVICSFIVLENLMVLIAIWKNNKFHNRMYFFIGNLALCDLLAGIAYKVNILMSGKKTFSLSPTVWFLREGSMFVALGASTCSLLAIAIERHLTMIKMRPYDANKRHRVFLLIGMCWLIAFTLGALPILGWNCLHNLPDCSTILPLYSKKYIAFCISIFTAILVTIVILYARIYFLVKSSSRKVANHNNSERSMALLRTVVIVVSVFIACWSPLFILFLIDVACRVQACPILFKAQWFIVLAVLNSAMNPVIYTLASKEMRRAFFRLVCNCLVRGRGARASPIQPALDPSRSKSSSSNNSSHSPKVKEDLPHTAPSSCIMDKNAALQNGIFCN
# T2 sequence (P21453 whole entry, the tested form may be a part): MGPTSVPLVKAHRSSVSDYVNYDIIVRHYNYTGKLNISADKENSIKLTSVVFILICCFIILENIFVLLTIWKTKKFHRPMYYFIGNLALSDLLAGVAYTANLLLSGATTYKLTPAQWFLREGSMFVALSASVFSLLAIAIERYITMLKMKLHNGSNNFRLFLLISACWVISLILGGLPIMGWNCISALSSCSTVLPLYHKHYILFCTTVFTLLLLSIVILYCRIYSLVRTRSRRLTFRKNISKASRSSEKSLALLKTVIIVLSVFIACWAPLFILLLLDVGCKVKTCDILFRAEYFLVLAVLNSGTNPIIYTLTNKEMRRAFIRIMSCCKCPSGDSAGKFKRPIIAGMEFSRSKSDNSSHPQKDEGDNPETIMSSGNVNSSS
compound,measurement,setting,value
O=C(O)C1CN(Cc2ccc(-c3nc4ccc(Cc5ccccc5)cc4[nH]3)c(F)c2)C1,pEC50,[1],< 4.60
same,pEC50,[2],< 5.20
O=C(O)C1CN(Cc2ccc(-c3cn4cc(Cc5ccccc5)ccc4n3)c(F)c2)C1,pEC50,[1],< 4.60
same,Efficacy,[3],115%
same,pEC50,[2],5.17
O=C(O)C1CN(Cc2ccc(-c3nc4cc(Cc5ccc(F)cc5F)ccc4s3)c(F)c2)C1,pEC50,[1],5.92
same,Efficacy,[3],186%
same,pEC50,[2],7.38
same,Efficacy,[4],24%
O=C(O)C1CN(Cc2ccc(-c3nc4cc(Cc5ccc(F)cc5)ccc4s3)c(F)c2)C1,pEC50,[1],5.72
same,Efficacy,[3],129%
same,pEC50,[2],7.48
same,Efficacy,[4],37%
Cc1ccccc1Cc1ccc2sc(-c3ccc(CN4CC(C(=O)O)C4)cc3F)nc2c1,Activity,Rattus norvegicus [5],63%
same,pEC50,[1],5.61
same,Efficacy,[3],118%
same,pEC50,[2],7.59
same,Efficacy,[4],40%
O=C(O)C1CN(Cc2ccc(-c3nc4cc(Cc5ccccc5)ccc4s3)c(F)c2)C1,pEC50,[2],7.38
same,Efficacy,[4],24%
O=C(O)C1CN(Cc2ccc(-c3nc4cc(Cc5c(F)cccc5F)ccc4s3)c(F)c2)C1,pEC50,[1],< 4.60
same,Efficacy,[3],126%
same,pEC50,[2],6.90
O=C(O)C1CN(Cc2ccc(-c3nc4cc(Cc5ccc(Cl)cc5)ccc4s3)c(F)c2)C1,pEC50,[1],< 4.60
same,Efficacy,[3],117%
same,pEC50,[2],6.80
O=C(O)C1CN(Cc2ccc(-c3nc4cc(Cc5ccccc5Cl)ccc4s3)c(F)c2)C1,Activity,Rattus norvegicus [5],63%
same,pEC50,[1],5.31
same,Efficacy,[3],121%
same,pEC50,[2],7.38
same,Efficacy,[4],41%
O=C(O)C1CN(Cc2ccc(-c3cc4cc(Cc5ccccc5)ccc4o3)c(F)c2)C1,pEC50,[1],5.76
same,Efficacy,[3],96%
same,fraction unbound at 5 ug/ml,[6],0.015
same,Efficacy,[4],42%
O=C(O)C1CN(Cc2ccc(-c3nc4cc(Cc5ccc(F)c(F)c5)ccc4s3)c(F)c2)C1,pEC50,[1],6.01
same,Efficacy,[3],151%
same,pEC50,[2],7.52
same,Efficacy,[4],19%
O=C(O)C1CN(Cc2ccc(-c3nc4ccc(Cc5ccccc5)cc4o3)c(F)c2)C1,pEC50,[1],6.27
same,Efficacy,[3],108%
same,pEC50,[2],7.03
same,Efficacy,[4],87%
O=C(O)C1CN(Cc2ccc(-n3cc4cc(Cc5ccccc5)ccc4n3)c(F)c2)C1,pEC50,[1],5.95
same,Efficacy,[3],53%
same,pEC50,[2],5.54
same,Efficacy,[4],43%
O=C(O)C1CN(Cc2ccc(-c3cc4ccc(Cc5ccccc5)cc4o3)c(F)c2)C1,pEC50,[1],6.17
same,pEC50,[2],7.89
same,Efficacy,[4],42%
O=C(O)C1CN(Cc2ccc(-n3cc4ccc(Cc5ccccc5)cc4n3)c(F)c2)C1,pEC50,[1],5.57
same,Efficacy,[3],100%
same,pEC50,[2],5.74
same,Efficacy,[4],48%
O=C(O)C1CN(Cc2ccc(-c3cn4ccc(Cc5ccccc5)cc4n3)c(F)c2)C1,pEC50,[1],5.22
same,Efficacy,[3],110%
same,pEC50,[2],6.13
same,Efficacy,[4],50%
O=C(O)C1CN(Cc2ccc(-c3nc4cc(Cc5ccccc5)ccc4o3)c(F)c2)C1,pEC50,[1],6.45
same,Efficacy,[3],105%
same,pEC50,[2],6.49
same,Efficacy,[4],77%
O=C(O)C1CN(Cc2ccc(-c3nc4cc(Cc5cccc(Cl)c5)ccc4s3)c(F)c2)C1,pEC50,[1],5.41
same,Efficacy,[3],141%
same,pEC50,[2],7.31
same,Efficacy,[4],35%
O=C(O)C1CN(Cc2ccc(-c3nc4cc(Cc5cccc(F)c5)ccc4s3)c(F)c2)C1,pEC50,[1],6.16
same,Efficacy,[3],138%
same,pEC50,[2],7.68
same,Efficacy,[4],22%
Cc1ccc(Cc2ccc3sc(-c4ccc(CN5CC(C(=O)O)C5)cc4F)nc3c2)cc1,pEC50,[1],5.74
same,Efficacy,[3],132%
same,pEC50,[2],7.11
same,Efficacy,[4],17%
Cc1cccc(Cc2ccc3sc(-c4ccc(CN5CC(C(=O)O)C5)cc4F)nc3c2)c1,pEC50,[1],< 5.60
same,Efficacy,[3],92%
same,pEC50,[2],7.27
O=C(O)C1CN(Cc2ccc(-c3nc4cc(Cc5ccccc5F)ccc4s3)c(F)c2)C1,Efficacy,Rattus norvegicus [7],Active
same,LBF,Cynomolgus monkey,19%
same,Vd,[8],3.3 L/kg
same,Efficacy,Rattus norvegicus [9],74%
same,bioavailability,[10],68%
same,Efficacy,Rattus norvegicus [11],Active
same,inhibition (INH),[12],Not Active
same,Activity,[13],Non-toxic
same,Activity,Rattus norvegicus [5],63%
same,pEC50,[1],5.46
same,clearance,[14],8.33 mL/min/kg
same,Efficacy,[3],115%
same,Efficacy,Rattus norvegicus [15],34%
same,half-life,[16],35.2 h
same,clearance,[17],5.5 mL/min/kg
same,Vd,[18],1.6 L/kg
same,LBF,Rattus norvegicus [19],10%
same,Activity,Rattus norvegicus [20],Non-toxic
same,AUC at 24 h,[21],987 µg·h/mL
same,MRT,[22],3.3 h
same,Efficacy,Rattus norvegicus [23],Dose-dependent effect
same,MRT,[24],10 h
same,half-life,[25],7.5 h
same,Cmax,[26],49000 ng/mL
same,Activity,Rattus norvegicus [27],Non-toxic
same,bioavailability,[28],23%
same,Activity,Rattus norvegicus [29],Non-toxic
same,fraction unbound at 5 ug/ml,[6],0.021
same,Efficacy,[4],14%
O=C(O)C1CN(Cc2ccc(-c3nc4ccc(Cc5ccccc5)cc4s3)c(F)c2)C1,Efficacy,[3],84%
same,Efficacy,[4],50%
